# Compound activity from PubChem.
# Compounds with a hit are over-represented: about 2.5% of the library has one in this group of screens.
# TRPML3 ag: human TRPML3 channel agonists, primary screen, cell-based, HEK293 TRPML3-YFP, Fluo-8 calcium fluorescence, 3 µM; Mucolipin-3 (Homo sapiens), Q8TDD5; hit rate 0.29% among 220,000; activation, % at 3 µM; 100% = the carbachol control signal; AID 1448, 2008;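 active = activation above its plate's cutoff, the mean activation of the plate's test wells plus 3 SD, cut at about 12% in these data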;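 note: 0% = DMSO only wells and 100% = carbachol wells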
# Target sequence (Q8TDD5 whole entry, looked up): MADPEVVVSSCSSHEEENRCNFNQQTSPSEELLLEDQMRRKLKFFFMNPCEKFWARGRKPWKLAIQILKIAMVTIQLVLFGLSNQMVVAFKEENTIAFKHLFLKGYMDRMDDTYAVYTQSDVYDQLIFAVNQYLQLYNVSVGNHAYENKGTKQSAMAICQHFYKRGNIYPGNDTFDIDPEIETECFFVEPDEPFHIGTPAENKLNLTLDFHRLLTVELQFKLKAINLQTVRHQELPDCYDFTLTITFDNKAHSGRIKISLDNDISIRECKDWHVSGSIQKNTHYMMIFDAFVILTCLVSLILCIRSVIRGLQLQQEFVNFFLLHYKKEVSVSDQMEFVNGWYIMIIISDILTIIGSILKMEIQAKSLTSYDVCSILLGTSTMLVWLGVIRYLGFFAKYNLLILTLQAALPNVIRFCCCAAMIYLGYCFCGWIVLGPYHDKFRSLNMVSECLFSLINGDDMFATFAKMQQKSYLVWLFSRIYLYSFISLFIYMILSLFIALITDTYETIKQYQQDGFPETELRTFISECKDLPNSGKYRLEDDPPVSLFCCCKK
#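 Test system: TRPML3-YFP stable HEK293 cells. Doses: single point at 3 µM. Incubation: dye loading 1 h 37 °C then 30 min ambient, 125 s read. Signal: Fluo-8 calcium dye fluorescence, ex 470-495, em 515-575 nm. Measure: percent activation from peak-to-basal fluorescence ratio, scaled between DMSO and carbachol.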
# OX1R antag-1: antagonists of human orexin 1 receptor (OX1R); hit rate 1.8% among 330,000; OX1R-expressing cells, FRET antagonist read-out; inhibition, % at 6.6 µM; Orexin/Hypocretin receptor type 1 (Homo sapiens), O43613; in the data active = inhibition mostly above about 38%, no sharp cut-off; inactive = mostly below about 40%;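 note: 0% = agonist challenge alone and 100% = reference antagonist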
# CHO parental Ca: ATP-evoked calcium signal inhibitors, parental CHO, primary screen, counter-screen for OX1R antagonist project, cell-based, fluorescence, Fluo-8 calcium dye; parental CHO-K1, ATP-induced calcium, Fluo-8 fluorescence; inhibition, % at 5.6 µM; hit rate 0.63% among 330,000; AID 463079, 2010;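 active = inhibition above that plate's mean sample inhibition plus 3 SD, cut at about 26% in these data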;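 note: 0% = ATP-challenged DMSO wells and 100% = DMSO wells without ATP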
#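 Material – parental CHO cells · Reagent – ATP stimulus · Compound – single nominal dose of 5.6 µM per compound · Detection – Fluo-8 fluorescence · Read-out basis – percent inhibition of calcium signal · Controls – ATP-challenged DMSO wells low, unchallenged DMSO wells high · Repeats – no replicates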
# zfTRPN1 agonist: zebrafish TRPN1 channel agonists, primary screen, cell-based, HEK293, calcium fluorescence; transient receptor potential cation channel N1 (TRPN1/NompC), Danio rerio; HEK293 zebrafish TRPN1-YFP, Fluo-8 calcium fluorescence; 100% = response to 87 µM carbachol; activation, % at 3 µM; hit rate 0.18% among 220,000;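 active = activation above its plate's cutoff, the mean activation of test wells on that plate plus 3 SD, cut at about 19% in these data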;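 note: 0% = DMSO alone and 100% = 87 µM carbachol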
#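 System: zebrafish TRPN1-YFP in HEK293 cells / Dosing: 3 µM single point / Timing: dye loading 1 h at 37 °C, then 30 min room temperature / Signal: Fluo-8 calcium fluorescence, excitation 470-495 nm, emission 515-575 nm / Read-out basis: percent activation from peak over basal fluorescence ratio, control-normalized / Control set: high carbachol 87 µM, low DMSO alone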
# OX1R antag-2: OX1R (HCRTR1) antagonists, primary screen, fluorescence, CHO/OX1R cells, Fluo-8 calcium, orexin A; Orexin/Hypocretin receptor type 1 (Homo sapiens), O43613; inhibition, % at 5 µM; hit rate 0.43% among 330,000; Fluo-8 calcium fluorescence;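 active = inhibition above its plate's threshold, mean inhibition of all tested compounds on the plate plus 3 SD, cut at about 37% in these data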;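 note: 0% = orexin A challenge wells and 100% = SB-334867-A antagonist wells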
# TRPN1 ag 2: zebrafish TRPN1 channel agonists, counter-screen for TRPML3 agonist project, cell-based, HEK293 TRPN1-YFP, Fluo-8 calcium; shares compounds with TRPML3 ag; Fluo-8 calcium fluorescence; scaled: carbachol wells 100%, DMSO wells 0%; activation, % at 3 µM; hit rate 10% among 310; AID 1525, 2009;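 active = mean activation over replicates above a set limit taken from the earlier TRPN1 channel primary screen, cut at about 19% in these data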;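 note: 100% = carbachol and 0% = 0.3% DMSO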
# TRPML3 ag conf: human TRPML3 channel agonists, confirmation, cell-based, HEK293 TRPML3-YFP, Fluo-8 calcium, triplicate; shares compounds with TRPML3 ag; Fluo-8 calcium fluorescence; 100% set by carbachol, 0% by DMSO; activation, % at 3 µM; hit rate 80% among 310; AID 1526, 2009;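 active = activation above a set limit derived from the earlier primary screen, cut at about 12% in these data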
# OX1R Ca confirm: OX1R (HCRTR1) antagonists, confirmation, fluorescence, CHO/OX1R cells, Fluo-8 calcium, orexin A; inhibition, % at 5 µM; hit rate 38% among 1,100; shares compounds with OX1R antag-2; orexin A calcium Fluo-8 fluorescence; in the data active = inhibition above about 29%;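 note: 0% = agonist challenge alone and 100% = reference antagonist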
# CHO Ca triplic: ATP-evoked calcium inhibition in parental CHO, counter-screen for OX1R antagonist project, cell-based, fluorescence, CHO-K1, triplicate; ATP-induced calcium, Fluo-8 fluorescence; inhibition, % at 5.6 µM; shares compounds with OX1R antag-2; hit rate 9.3% among 1,100; AID 492965, 2010;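 active = inhibition above a per-plate limit, the mean inhibition of that plate's test compounds plus 3 SD, cut at about 25% in these data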;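 note: 0% = ATP challenge with DMSO and 100% = DMSO without ATP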
# OX1R HTRF confirm: OX1R (HCRTR1) antagonists, confirmation, cell-based, HTRF | shares compounds with OX1R antag-1 | OX1R-expressing cells, HTRF antagonist assay | AID 492964, 2010 | hit rate 49% among 1,800 | inhibition, % at 6.6 µM; in the data active = inhibition above about 55%;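 note: CHO cells expressing OX1R stimulated with orexin A at about EC80; 0% = agonist challenge alone and 100% = reference antagonist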
# CHO-K1 HTRF cnt: signal inhibition in parental CHO-K1 cells, counter-screen for OX1R antagonist project, cell-based, HTRF; shares compounds with OX1R antag-1; AID 493232, 2011; inhibition, % at 6.6 µM; HTRF counterscreen; hit rate 48% among 1,800; in the data active = inhibition above about 17%;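 note: 0% = agonist challenge with vehicle and 100% = vehicle alone without agonist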
# Numbers without * were called inactive; . = not tested or not shown.
SMILES,TRPML3 ag,OX1R antag-1,CHO parental Ca,zfTRPN1 agonist,OX1R antag-2,TRPN1 ag 2,TRPML3 ag conf,OX1R Ca confirm,CHO Ca triplic,others
Cc1ccccc1CNC(=O)C(=O)NCCC1CCCCN1S(=O)(=O)c1ccccc1 (stereo not given),.,26,-5,.,-23,.,.,.,.,
CC(=O)c1sc(NC(=O)C2(F)C(F)(F)C(F)(F)C(F)(F)C(F)(F)C2(F)F)nc1C,22*,80*,16,19,35,31*,16*,.,.,OX1R HTRF confirm=71*;CHO-K1 HTRF cnt=26*
COc1ccc(-c2nc(C(=O)NCC3CCCO3)cc3c2[nH]c2ccccc23)cc1 (stereo not given),.,22,-9,.,-11,.,.,.,.,
CC(=Nc1ccccc1O)c1sc2ccccc2c1O,12*,30,24,16,34,21*,9,11,0,
C[C@@H]1NC(=O)[C@H](CCCN=C(N)N)NC(=O)c2cc([N+](=O)[O-])cc(I)c2OCC[C@@H](C(=O)NC(CC(=O)O)C(N)=O)NC1=O (stereo not given in full),1,15,2,0,-9,.,.,.,.,
N#CCC(=O)Nc1ccc(C(=O)Nc2ccc3c(c2)OCO3)cc1,.,67*,-12,.,67*,.,.,16,3,OX1R HTRF confirm=31;CHO-K1 HTRF cnt=4
O=C(CSc1nc(=O)n(CCCN2CCOCC2)c2c1CCCC2)Nc1ccc(Cl)cc1,.,19,-38,.,-35,.,.,.,.,
CCOc1ccc2cc(S(=O)(=O)n3ccnc3C)ccc2c1,0,15,16,1,-3,.,.,.,.,
COc1ccc(CCN(C)c2ccc(S(=O)(=O)N3CCCC3)cc2[N+](=O)[O-])cc1OC,2,16,-8,1,-25,.,.,.,.,
O=C(O)CCC(=O)Nc1nnc(C(F)(F)F)s1,1,7,-2,1,-13,.,.,.,.,
COC(=O)[C@@H](CC(C)C)NS(=O)(=O)N(Cc1ccccc1)[C@@H](CC(C)C)C(=O)OC,.,23,-5,.,47,.,.,3,-19,
COc1ccc(C2C(C(=O)NCc3ccccn3)CCC(=O)N2c2cc(OC)c(OC)c(OC)c2)cc1 (stereo not given),1,18,-6,0,-5,.,.,.,.,
COc1cccc2cc(C(=O)OCc3ccccc3)c(=O)oc12,.,10,-5,.,-20,.,.,.,.,
C=CCC[C@H](Cc1ccc(F)cc1)C(=O)OC[C@H](Cc1c[nH]c2ccccc12)NC(=O)[C@@H](CC=C)CC(=O)NCCO,.,6,5,.,23,.,.,.,.,
COc1ccc(NC(=O)c2cc([N+](=O)[O-])ccc2O)cc1,15*,70*,15,17,33,26*,11,14,0,OX1R HTRF confirm=27;CHO-K1 HTRF cnt=7
COc1ccccc1N(C)S(=O)(=O)c1ccc(Cl)c(C(=O)OCc2c(C)noc2C)c1,41*,54*,-4,1,26,0,39*,13,-7,OX1R HTRF confirm=34;CHO-K1 HTRF cnt=-1
